Published values of several laboratories.
Protocols differ between the studies behind these lines.
Target: Serine/threonine-protein kinase 24 (STK24, Homo sapiens, UniProt Q9Y6E0)

C[C@H](c1cccc(C#N)c1)n1cc(Cl)cc(C(N)=O)c1=N — remaining binding (cell-free assay; competition with immobilised ligand; 1 µM): 89%
c1cncc(-c2cccc(Nc3nccc(NC4CCCCC4)n3)c2)c1 — remaining binding (binding; competition with immobilised ligand; 10 µM): 93%
O=C(NCCCN1CCOCC1)c1ccc(Nc2nccc(-c3cc4ccccc4s3)n2)cc1 — remaining binding (binding; competition with immobilised ligand; 1 µM): 39%
Cc1cnn2ncc(-c3ccnc(N(C)C)n3)c2c1 — remaining binding (binding; 1 µM): 98%
CNC(=O)[C@@H]1CC[C@@H](n2c(-c3ccc4cnccc4c3)nc3ccc(C(=O)NCc4cccc(C(N)=O)c4)cc32)C1 — remaining binding (binding; competition with immobilised ligand; 1 µM): 100%
CN(CCCC(F)(F)F)c1nccc(-c2cnn3ncccc23)n1 — remaining binding (binding; 1 µM): 100%
Cc1nc(Cc2cccc(C(F)(F)F)c2)sc1-c1ccc(C(N)=O)nc1 — remaining binding (cell-free assay; competition with immobilised ligand; 1 µM): 100%
CN(C)c1nccc(-c2cnc3ncccn23)n1 — remaining binding (binding; 1 µM): 94%
O=C(Nc1c[nH]nc1C(=O)NC1CCNCC1)c1cc(F)cc(F)c1 — remaining binding (binding; competition with immobilised ligand; 1 µM): 91%
Cn1nc(C(=O)NCc2ccc(C(=O)O)cc2)cc1-c1ccc2[nH]ccc2c1 — remaining binding (cell-free assay; competition with immobilised ligand; 0.1 µM): 97%
COc1ccnn2ncc(-c3ccnc(N(C)C)n3)c12 — remaining binding (binding; 1 µM): 100%
O=C(c1ccc(Nc2nccc(-c3cc4ccccc4s3)n2)cc1)N1CCC(N2CCCC2)CC1 — remaining binding (binding; competition with immobilised ligand; 1 µM): 83%
FC(F)(F)Oc1cccc(-c2cnc3ccc(-c4ccncc4)nn23)c1 — remaining binding (cell-free assay; competition with immobilised ligand; 5 µM): 86%
O=C(NS(=O)(=O)c1ccc(NCC2CCOCC2)c([N+](=O)[O-])c1)c1ccc(N2CCN(Cc3ccc(C(F)(F)F)cc3-c3ccc(Cl)cc3)CC2)cc1Oc1cnc2[nH]ccc2c1 — remaining binding (cell-free assay; competition with immobilised ligand; 1 µM): 100%
O=C(c1ccc(Nc2ncc(Cl)c(-c3cc4ccccc4s3)n2)cc1)N1CCC(N2CCCC2)CC1 — remaining binding (binding; competition with immobilised ligand; 1 µM): 92%
CN(C)c1nccc(-c2cnn3ncccc23)n1 — remaining binding (binding; 1 µM): 100%
FC(F)(F)c1ccc2c(c1)nc(-c1cccnc1)n2C1CC1 — remaining binding (cell-free assay; competition with immobilised ligand; 1 µM): 100%
N[C@H]1CCN(c2nccc(-c3cnn4ncccc34)n2)C1 — remaining binding (binding; 1 µM): 83%
O=C(NC[C@@H]1[C@H]2CN(C(=O)OCc3cc(C(F)(F)F)cc(C(F)(F)F)c3)C[C@@H]12)c1ccc2[nH]nnc2c1 — remaining binding (cell-free assay; competition with immobilised ligand; 1 µM): 90%
